In PubChem BioAssay:
Active and inactive are the calls of the source.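 The calls were made as follows, unless noted: active = inhibition at or above 50% relative to wild type and mutant plate controls; inactive = inhibition below 50%.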

How the values were obtained:
[1] = endothelial E-selectin expression blockers – imaging, HUVEC, immunofluorescence, MLSMR starter and 10KST1 sets, primary screen (AID 487;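 active = visually confirmed hit in the image check and inhibition above 20%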;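 as to inhibition: signal is fraction of cell area covered by stained E-selectin grains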;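 as to nuclei count: 100% = median nuclei count of all wells on the same plate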); conditions: HUVEC TNFalpha-induced E-selectin immunofluorescence imaging, at 2 µM; inhibition: stronger effect = higher value; nuclei count: measured here: cell number, toxicity
[2] = Primary imaging screen for DUSP6 inhibitors that restore phospho-Erk in transfected HeLa cells, chemical complementation (AID 609;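 active = compounds giving at least 50% inhibition in the cell-based MKP-3 phosphatase rescue imaging test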;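 as to inhibition: phospho-Erk level distribution per well compared with pooled transfected vehicle control wells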); conditions: HeLa MKP-3 transfected, phospho-Erk imaging KS statistic, at 10 µM, cells stimulated with TPA for 15 min
[3] = molecular target: Dual specificity protein phosphatase 6 (Homo sapiens) (UniProt Q16828); test: as above; conditions: HeLa MKP-3 transfected, phospho-Erk imaging KS statistic; at 10 µM; stronger effect = higher value; cells stimulated with TPA for 15 min
Sequence of Dual specificity protein phosphatase 6 (Homo sapiens) (Q16828 whole entry, looked up): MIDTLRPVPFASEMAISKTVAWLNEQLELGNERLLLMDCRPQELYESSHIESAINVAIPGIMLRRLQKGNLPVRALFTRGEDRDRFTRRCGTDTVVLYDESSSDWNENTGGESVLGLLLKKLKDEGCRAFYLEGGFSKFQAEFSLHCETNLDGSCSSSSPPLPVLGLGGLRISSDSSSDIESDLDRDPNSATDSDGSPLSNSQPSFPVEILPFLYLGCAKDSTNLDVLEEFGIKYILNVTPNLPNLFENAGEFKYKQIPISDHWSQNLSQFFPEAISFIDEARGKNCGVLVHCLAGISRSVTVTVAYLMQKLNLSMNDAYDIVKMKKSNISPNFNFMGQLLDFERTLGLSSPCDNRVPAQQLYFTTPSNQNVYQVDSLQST

[4] = molecular target: Voltage-gated potassium channel subunit beta-2 (Rattus norvegicus) (UniProt P62483); test: inhibitors of rat Kvbeta2 reductase activity – biochemical, NADPH fluorescence, primary screen (AID 622;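 active = fluorescence slope higher than the sample average by over 3 SD, cut at about -0.22 in these data, passing the limit was not always enough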;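 also: slope of raw intensity against log time taken from 70 to 1610 s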); conditions: recombinant KvBeta, 4-cyanobenzaldehyde reduction, at 10 µM, stronger effect = higher value
Sequence of Voltage-gated potassium channel subunit beta-2 (Rattus norvegicus) (P62483 whole entry, looked up): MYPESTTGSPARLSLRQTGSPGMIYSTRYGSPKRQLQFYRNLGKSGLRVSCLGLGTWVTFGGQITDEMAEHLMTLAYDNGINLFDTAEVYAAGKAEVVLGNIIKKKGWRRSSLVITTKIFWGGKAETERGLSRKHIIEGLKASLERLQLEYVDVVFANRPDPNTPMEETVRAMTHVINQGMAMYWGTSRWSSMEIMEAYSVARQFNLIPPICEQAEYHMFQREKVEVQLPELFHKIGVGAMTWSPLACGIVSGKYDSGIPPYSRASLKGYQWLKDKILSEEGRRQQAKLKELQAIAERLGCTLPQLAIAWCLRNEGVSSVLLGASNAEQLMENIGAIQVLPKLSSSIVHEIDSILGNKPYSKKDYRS

[5] = molecular target: Voltage-gated potassium channel subunit beta-2 (Rattus norvegicus) (UniProt P62483); test: enhancers of rat Kvbeta2 NADPH turnover – biochemical, NADPH fluorescence, primary screen (AID 623;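 active = NADPH fluorescence slope more negative than the mean of all samples by about 3 SD, 99.7% confidence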;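 also: fluorescence intensity change per second fitted from 20 to 320 s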); conditions: Recombinant KvBeta, NADPH fluorescence decrease slope, 10 min; at 10 µM; stronger effect = lower value
[6] = molecular target: Muscarinic acetylcholine receptor M4 (Homo sapiens) (UniProt P08173); test: M4-linked GIRK flux change, two-sided – cell-based, HEK293 M4/GIRK, thallium flux, BTC-AM, M4 allosteric agonist project, primary screen (AID 625;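 active = fluorescence slope after compound addition differing from the mean of all tested samples at 99.7% confidence, mostly higher but some lower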;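 also: thallium influx through GIRK channels coupled to M4 in HEK293 cells with BTC-AM dye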); conditions: at 10 µM, actives lie on both sides
Sequence of Muscarinic acetylcholine receptor M4 (Homo sapiens) (P08173 whole entry, looked up): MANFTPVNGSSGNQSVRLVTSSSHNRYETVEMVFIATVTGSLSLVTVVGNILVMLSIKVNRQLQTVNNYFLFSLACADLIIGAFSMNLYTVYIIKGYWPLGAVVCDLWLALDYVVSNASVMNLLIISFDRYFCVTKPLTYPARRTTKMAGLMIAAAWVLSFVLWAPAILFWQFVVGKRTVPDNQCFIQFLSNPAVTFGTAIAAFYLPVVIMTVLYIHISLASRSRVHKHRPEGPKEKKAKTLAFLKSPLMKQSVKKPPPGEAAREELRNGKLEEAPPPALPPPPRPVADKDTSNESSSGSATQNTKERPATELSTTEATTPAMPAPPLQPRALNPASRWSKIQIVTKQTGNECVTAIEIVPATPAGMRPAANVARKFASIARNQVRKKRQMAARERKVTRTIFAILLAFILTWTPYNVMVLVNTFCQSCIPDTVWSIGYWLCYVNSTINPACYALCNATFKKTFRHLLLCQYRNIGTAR
Outline: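 Material – HEK293 cells with M4 receptor and GIRK channels · Buffer or medium – pH 7.3 thallium assay buffer · Doses – one dose, 10 µM final · Timing – cells overnight at 37 °C, BTC-AM loading 1 h, reads 2 min total · Measured by – kinetic fluorescence with BTC-AM dye · Controls – carbachol and DMSO controls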

[7] = inhibitors of larval lipid processing in zebrafish, primary screen, whole organism, PED6 fluorescence, gall bladder and intestine (AID 686;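 active = a full or partial loss of lipid-probe fluorescence in the fish gall bladder, intestine or both, judged by eye; inactive = no fluorescence loss, or compound toxic to the fish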;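 also: larvae 5 to 7 days old with five fish per well; signal comes from phospholipase A2 cleavage of quenched PED6 carried via bile; overnight exposure to compound and PED6 before scoring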); conditions: Zebrafish larvae PED6 lipid processing, fluorescence scoring; screened at 20 µM (by protocol)
Outline: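 system = live zebrafish larvae aged 5-7 days, whole organism | probe or stimulus = ingested quenched lipid PED6 at 100 nM | doses = 20 µM single dose | timing = overnight exposure | detection = fluorescence microscopy with visual scoring of gall bladder and intestine | read-out = visual per-well fluorescence inhibition score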

[8] = loss of swimming-algae plug formation – whole organism, Chlamydomonas reinhardtii, WT vs cilia-less mutant, absorbance, 96-well, primary screen (AID 463189); conditions: Chlamydomonas reinhardtii gravitaxis, OD600 absorbance, 2 days; at 10 µM; stronger effect = higher value;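 also: 0% = wild type cc124 cells in DMSO and 100% = ciliumless bld1 mutant cells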
[9] = measured here: cell density z-score
[10] = measured here: nuclear c-Myc green intensity z-score
[11] = measured here: nuclear pErk red intensity z-score, stronger effect = higher value

Row | Structure (SMILES) | inhibition [1] | nuclei count [1] [%] | z-score [2, 9] | z-score [2, 10] | z-score [2, 11] | inhibition [3] | fluorescence slope [4] | NADPH fluorescence slope [5] | fluorescence slope [6] | outcome [7] | inhibition [8]
1 | C=CCNc1nc(C2(C)CC3(CC(C)(C)OC3=O)C(=O)O2)cs1 (stereo not drawn) | -142% (inactive) | 155 | 0.249 | -0.125 | -1.68 | -2.07% (inactive) | -0.315 (inactive) | -1.4e-05 (inactive) | 0.0082 (inactive) | inactive | 6.21% (inactive)
2 | CCCOc1ccc(Cl)cc1CN1CCOCC1 | -21.7% (inactive) | 67.6 | 0.154 | -1.58 | -0.239 | 20.8% (inactive) | -0.499 (inactive) | -3e-05 (inactive) | 0.0115 (inactive) | inactive | 32.2% (inactive)
3 | COc1cc(C(=O)Nc2ccccn2)cc(OC)c1OC | -234% (inactive) | 165 | -0.193 | -1.03 | 0.79 | -2.07% (inactive) | -0.398 (inactive) | -5.6e-05 (inactive) | 0.00377 (inactive) | inactive | 6.27% (inactive)
